Compounds with a hit are over-represented: about 4% of the library has one in this group of screens.
TAAR1 ag: human TAAR1 agonism; Q96RJ0; hit rate 0.99% among 360,000; activation, % at 3 µM; CHO RD-HGA16 TAAR1, Fluo-8 calcium fluorescence; vehicle wells 0%, saturating PEA agonist 100%;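 active = activation above the mean activation of all test compounds in the run plus 3 SD, cut at about 38% in these data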
Target sequence (Q96RJ0 whole entry, looked up): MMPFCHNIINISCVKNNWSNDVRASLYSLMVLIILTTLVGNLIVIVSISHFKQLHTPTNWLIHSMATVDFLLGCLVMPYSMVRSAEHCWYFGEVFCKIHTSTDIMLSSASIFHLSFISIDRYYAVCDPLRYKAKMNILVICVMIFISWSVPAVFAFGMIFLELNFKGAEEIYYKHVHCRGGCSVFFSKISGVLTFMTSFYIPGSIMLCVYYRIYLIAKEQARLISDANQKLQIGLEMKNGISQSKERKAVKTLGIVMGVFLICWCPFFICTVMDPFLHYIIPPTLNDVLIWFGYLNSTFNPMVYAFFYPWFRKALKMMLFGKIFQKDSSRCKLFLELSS
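Test system: RD-HGA16 (CHO) cells co-expressing Gα16 and hTAAR1 | Doses: Single dose, 3 µM | Schedule: 17-24 h seeding, 75 min 37 °C dye, 30 min RT | Evaluation: % activation from peak over basal fluorescence ratio, DMSO-to-PEA scaled | Technique: Kinetic Fluo-8 calcium fluorescence | Benchmarks: Low control DMSO, high control PEA (EC100)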
DAGLB inhibitor: diacylglycerol lipase beta (human) inhibition; Q8NCG7; HEK293T DAGLB membrane lysate, EnzChek fluorogenic substrate; inhibition, % at 5.17 µM; hit rate 0.059% among 340,000; AID 504411; in the data active = inhibition above about 34%;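 also: 0% = enzyme with vehicle and 100% = wells lacking enzyme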
GPR7 antag: blocks human GPR7 receptor signaling; AID 1861; hit rate 1.1% among 290,000; inhibition, % at 4.4 µM; GPR7-expressing cells, fluorescence antagonist assay; in the data active = inhibition above about 16%, passing the limit was not always enough;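 also: cells stimulated with the agonist NPW; 0% = agonist with vehicle and 100% = vehicle without agonist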
Target sequence (P48145 whole entry, looked up): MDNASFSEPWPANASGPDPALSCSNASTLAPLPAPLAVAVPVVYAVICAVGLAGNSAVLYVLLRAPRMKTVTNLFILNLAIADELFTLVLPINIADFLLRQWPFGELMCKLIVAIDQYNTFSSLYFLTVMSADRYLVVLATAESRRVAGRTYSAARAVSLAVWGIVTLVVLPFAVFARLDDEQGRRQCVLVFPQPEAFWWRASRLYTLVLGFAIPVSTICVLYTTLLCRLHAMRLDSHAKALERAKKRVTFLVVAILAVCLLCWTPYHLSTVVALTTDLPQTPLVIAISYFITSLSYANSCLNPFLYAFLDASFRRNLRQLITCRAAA
MPTP inh: inhibitors of mitochondrial permeability transition pore; hit rate 1.4% among 360,000; inhibition, % at 10 µM; AID 602449; isolated mouse mitochondria, Ca2+ swelling absorbance, 30 min;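 active = inhibition of 50% or more, scaled per plate between neutral and stimulator controls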;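 also: 0% = DMSO wells given calcium and 100% = 1 mM EGTA wells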
TAAR1 antagonist: antagonists of human TAAR1; Q96RJ0; CHO RD-HGA16 TAAR1, Fluo-8 calcium fluorescence, antagonist; inhibition, % at 3 µM; hit rate 1.5% among 360,000; AID 624466;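 active = inhibition above a per-plate cutoff, the mean inhibition of test compounds on that plate plus 3 SD, cut at about 49% in these data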;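 also: 0% = DMSO plus EC80 beta-PEA response and 100% = DMSO alone without agonist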
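Test system: CHO RD-HGA16 cells bearing hTAAR1 | Reagent: β-PEA, EC80 | Compound dosing: 3 µM, single point | Schedule: Dye loading 75 min at 37 °C, then 30 min room temperature | Signal: Calcium fluorescence with Fluo-8 | Evaluation: Percent inhibition of PEA-evoked calcium signal, max/basal emission ratio | Control set: DMSO-only wells and EC80 β-PEA-stimulated wells | Repeats: Singlicate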
MPTP counter: membrane potential counter-screen of mitochondrial pore inhibitors. shares compounds with MPTP inh. isolated mitochondria, Rhodamine 123 fluorescence. inhibition, % at 10 µM. hit rate 78% among 5,000. AID 624504; in the data active = inhibition above about 22%;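 also: 0% = DMSO vehicle and 100% = positive control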
MPTP abs DR: dose response confirmation of mitochondrial permeability transition pore inhibitors. AID 651561. hit rate 58% among 780. isolated mitochondria swelling, absorbance. shares compounds with MPTP inh. IC50, µM; in the data active = IC50 below about 20 µM
MPTP counter DR: active in counter-screen for permeability transition pore inhibitors | hit rate 49% among 780 | IC50, µM | AID 651564 | shares compounds with MPTP inh | isolated mitochondria counterscreen, fluorescence read-out; in the data active = IC50 below about 80 µM
* marks the source's active call; other numbers are inactive results; i = inactive; · = no result shown.

SMILES | TAAR1 ag | DAGLB inhibitor | GPR7 antag | MPTP inh | TAAR1 antagonist | MPTP counter | others
COc1ccc(-c2cc(C(=O)OC(C)C(=O)Nc3c(C)n(C)n(-c4ccccc4)c3=O)c3ccccc3n2)cc1 (stereo unspecified) | 6 | -4 | 0 | 1 | 3 | ·
Cc1nc(Nc2ccc(F)cc2)[nH]c(=O)c1CCC(C)C | 10 | 1 | -17 | 95* | -7 | 77*
Cn1nc(-c2ccc(Cl)cc2)c2cc(C(=O)NCCN3CCOCC3)sc21 | 1 | -1 | -5 | -2 | -2 | ·
Cn1cccc1C1C=C(c2ccc(C(C)(C)C)cc2)Nc2ncnn21 (stereo unspecified) | 12 | -7 | · | 82* | 46 | 69*
O=C(Nc1ccc(F)c(Cl)c1)Nc1csc2ccccc12 | 6 | -4 | -6 | 76* | 39 | 68*
CCOC(=O)C1=C(CC)Nc2ccccc2N=C1NC(=O)Nc1ccc(Cl)c(Cl)c1 | 9 | -3 | 19 | 97* | 43 | 62*
O=C(NCc1cccnc1)Nc1ccc(Cl)c(Cl)c1 | 16 | -2 | -5 | 2 | -5 | ·
CC(C)COC(=O)NCC12C=CC(O1)C1C(=O)N(c3ccc(Cl)cc3)C(=O)C12 (stereo unspecified) | 2 | 0 | -7 | 85* | -11 | 9
Cc1ccc(NC(=O)c2cc3cccc([N+](=O)[O-])c3[nH]2)cc1 | -1 | -3 | -6 | 64* | -5 | 61*
CC(C)(C)OC(=O)NCCCCCc1cn(CC(=O)NCCCCCCCCCCC(=O)N2CCN(C(=O)OC(C)(C)C)CC2)nn1 | 4 | 0 | · | 94* | -9 | -1 | MPTP abs DR=2*;MPTP counter DR=<2.5*
Cc1ccc(-c2nc(-c3ccncc3)no2)cc1 | 5 | -7 | -9 | 0 | -28 | ·
Cc1nn(-c2cc(C(F)(F)F)ccc2Cl)c2nc(C(F)(F)F)[nH]c(=O)c12 | -3 | 3 | -7 | 2 | -26 | ·
O=C(Nc1ccc(OC(F)(F)F)cc1)N1CCN(c2ccnc3cc(Cl)ccc23)CC1 | -1 | -5 | -7 | 96* | -22 | 81*
COc1ccc(/C=N/Nc2nonc2N)cc1 | 2 | 0 | 10 | 0 | 11 | ·
Cc1cc(Cl)ccc1Oc1ccccc1C(=O)CC#N | 0 | 29 | -6 | 66* | -14 | 75*
O=C(O)CCCCCn1c(SCC(=O)c2ccc(O)c(O)c2)nc2ccsc2c1=O | 2 | 3 | -6 | 1 | -23 | ·
COC(=O)C(=Cc1ccncc1)c1cccc2ccccc12 | -1 | 1 | · | 0 | 5 | ·
Cc1cc(C(C#N)c2ccc(Cl)cc2)c(Cl)cc1NC(=O)c1cc(I)cc(I)c1O (stereo unspecified) | 2 | 4 | · | 100* | -1 | 20
O=C(c1ncn(Cc2ccccc2)c1C(=O)N1CCN(c2ccccc2)CC1)N1CCN(c2ccccc2)CC1 | 10 | 2 | · | 0 | 13 | ·
Cc1ccc(NC(=O)c2c(C(F)(F)F)nn(C)c2SCc2cccc(C(F)(F)F)c2)cc1C | 4 | -10 | -14 | 68* | 5 | 83*
S=C(NCc1cccc(Cl)c1)NC1CCCCC1 | 1 | -4 | -7 | 77* | 32 | 67*
COCCNC(=O)C1(C)CCCN(C(=O)c2ccco2)C1 (stereo unspecified) | 0 | · | · | 1 | -3 | ·
Cc1c(C(=O)N(C)CCOc2ccccc2)oc2c(Cl)cccc12 | -4 | -22 | · | 1 | 29 | ·
CCCCN1C(=N)N([C@@H](C)CN2CCC[C@H]2CN2C(N)=NC[C@H]2CC(C)C)C[C@H]1Cc1ccccc1 | 14 | -2 | · | 67* | -11 | 1 | MPTP abs DR=9*;MPTP counter DR=>80
CCC(OC(=O)C(CC(C)C)NC(=O)c1ccccc1)C(=O)Nc1nnc(C)s1 (stereo unspecified) | 3 | -1 | · | 0 | 40 | ·
SMILES | TAAR1 ag | DAGLB inhibitor | GPR7 antag | MPTP inh | TAAR1 antagonist | MPTP counter | others
O=C(NNC(=S)Nc1ccc(Cl)cc1Cl)c1ccncc1 | 0 | 7 | -1 | 63* | -5 | 15 | MPTP abs DR=i;MPTP counter DR=42*
Cc1ccc(S(=O)(=O)NC(C)(C)CSc2nnc(Nc3ccccc3)s2)cc1 | 7 | 4 | -1 | 65* | 23 | 66*
CCOC(=O)CSc1nc2sc3c(c2c(=O)n1-c1ccccc1)CCN(C(C)C)C3 | 3 | -2 | 5 | 0 | 14 | ·
CCN(CC)CCNc1ccc(CO)c2sc3ccccc3c(=O)c12 | 1 | 4 | -4 | 60* | -12 | -6
Nc1ccc(Oc2ccc([N+](=O)[O-])cc2[N+](=O)[O-])cc1 | 0 | 3 | -9 | 0 | -12 | ·
Cc1cc(NC(=O)Nc2ccc(Cl)c(Cl)c2)n(-c2ccccc2)n1 | 20 | -1 | -17 | 86* | -16 | 87*
CN(c1cccnc1)c1ccc(NC(=O)Cc2c[nH]c3ccccc23)cc1-c1cccnc1F | 2 | · | · | · | -13 | ·
S=C(NCCCc1ccccc1)Nc1ccccc1Cl | 5 | -4 | -3 | 86* | -4 | 100*
CN1CCC(N(C)C(=O)c2cc(-c3ccc(F)cc3)nc3ccccc23)CC1 | 2 | 2 | · | 1 | -2 | ·
COc1ccccc1-c1cc(C(=O)N2CCCC2)no1 | -1 | -5 | -13 | -2 | -42 | ·
Cn1ncc(SCc2ccccc2)c(Cl)c1=O | 2 | · | -15 | 58* | -6 | 22*
COc1cc(CN2CCC(CO)(CCOc3ccccc3)CC2)cc(OC)c1OC | 0 | 7 | -2 | 0 | -4 | ·
COc1cc(Cl)c(C)cc1NC(=O)c1ccc(NS(=O)(=O)c2ccc(F)c(F)c2)cc1 | 0 | -3 | 0 | 51* | -7 | 60*
O=S(=O)(Nc1nc2ccccc2nc1Nc1ccc2c(c1)OCO2)c1ccccc1 | 1 | 0 | 5 | 41 | 5 | ·
CCCCC(=O)N(C)c1c(C)nc2ccc(C(=O)N3CCN(c4ccccc4)CC3)cn12 | 1 | · | · | -1 | -17 | ·
Cc1ccc(NC(=S)NNC(=S)NC2CCCCC2)cc1 | 0 | 4 | 0 | 9 | -37 | ·
S=C(Nc1ccccc1)Nc1ccc(Cl)cc1Cl | 6 | 1 | -8 | 61* | -2 | 79*
COc1ccccc1OCc1nnc(SCC(=O)Nc2ccc(C)cc2)n1C | 2 | -5 | 13 | -11 | -13 | ·
COc1ccc(NC(=O)COC(=O)/C=C/c2cccs2)c(OC)c1 | 1 | -1 | · | -1 | -9 | ·
CN1CCN(c2ccc(CNS(=O)(=O)Cc3cccc(C(F)(F)F)c3)cc2)CC1 | 9 | · | 7 | 84* | -1 | 86*
Cc1nc(SCc2nc3ccc(C(F)(F)F)cc3[nH]2)c2oc3ccccc3c2n1 | 27 | -5 | · | 50* | 0 | 89*

Assay outcomes from PubChem BioAssay.
